Article PMC6413502 (Molecular pharmaceutics, 2018)
“Also recorded” adds a separate entry of the source. Like-named read-outs stand apart in the source and are kept apart here.

Assays:
[1] = system: scavenger receptors in the liver; settings: read-out: IC50, inhibition of 125I-DNA nanoparticle uptake by the liver; previously reported; cited from earlier work
[2] = system: scavenger receptors in the liver; settings: for percent of dose captured by the liver: mouse, in vivo, iv
[3] = Micelle formation of PEG-peptides without albumin; type: physicochemical; settings: dynamic light scattering, 1–40 nmol in 1 ml 150 mM sodium chloride; for micelle formation (in words): 50 mM sodium phosphate pH 7.4; for critical-micelle-concentration: 50 mM sodium phosphate pH 7.4, no albumin
In short: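 Particle size of the PEG-peptide was measured by dynamic light scattering at increasing amounts (1–40 nmol in 1 ml buffer) to locate the critical micelle concentration. Sizes are the mean and standard error of ten measurements, after deconvolution by intensity-averaged multimodal distribution.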

Substance	micelle formation (in words) [3]	critical-micelle-concentration [3]	also measured
(Acr-Lys4)3-Acr-Lys-Cys-PEG5kDa [compound 27]	–	–	IC50 [1]: 8 µM
PEG2kDa-Cys-Tyr-(Leu-Lys4)3-Leu-Lys [compound 33]	avoided micelle formation	–	increase in potency (IC50) on decreasing PEG from 5 to 2 kDa ([2]; 33 compared with 32, saturation of liver uptake): 6 fold
PEG5kDa-Cys-Tyr-(Leu-Arg)8 [compound 38]	formed micelles	2 to 5 µM	percent of dose captured by the liver [2]: 45%
PEG5kDa-Cys-Tyr-(Leu-Lys4)3-Leu-Lys [compound 32]	avoided micelle formation	–	–
PEG5kDa-Cys-Tyr-(Leu-Lys)4 [compound 37]	formed micelles	2 to 5 µM	–
PEG5kDa-Cys-Tyr-(Leu-Lys)6 [compound 36]	formed micelles	2 to 5 µM	–
PEG5kDa-Cys-Tyr-(Leu-Lys)8 [compound 35]	formed micelles	2 to 5 µM	–
PEG5kDa-Cys-Tyr-(Lys)4-Leu-Lys4-Leu4 [compound 39]	produced measurable micelles; also recorded: formed micelles	2 to 5 µM	–
PEG5kDa-Cys-Tyr-(Trp-Lys3)4 [compound 31]	avoided the formation of detectable micelles	–	–
PEG5kDa-Cys-Tyr-Leu4-(Leu-Lys)4-Lys4 [compound 40]	produced measurable micelles; also recorded: formed micelles	2 to 5 µM	–
PEG5kDa-Cys-Tyr-Lys25 [compound 26]	–	–	percent of dose captured by the liver [2]: 5%
PEG10kDa-Cys-Tyr-Lys25 [compound 25]	–	–	percent of dose captured by the liver [2]: 5%
PEG20kDa-Cys-Tyr-Lys25 [compound 24]	–	–	percent of dose captured by the liver [2]: 28%
PEG30kDa-Cys-Tyr-Lys10 [compound 20]	–	–	IC50 ([2]; read-out: apparent IC50, saturation of liver uptake, 125I-PEG-peptide i.v. tail vein, 1–80 nmol, triplicate mice, liver at 5 min, assuming 2-mL blood volume): 1500 µM
Tyr-(Phe-Lys4)3Phe-Lys-Cys-PEG5kDa [compound 30]	avoided the formation of detectable micelles	–	–
